From ChEMBL document CHEMBL3085623, “Oridonin ring A-based diverse constructions of enone functionality: identification of novel dienone analogues effective for highly aggressive breast cancer by inducing apoptosis” (J Med Chem, 2013)
Active and inactive are the calls of the source. The rule behind the calls is not given here.

Key:
MCF7 = test: Antiproliferative activity against human MCF7 cells after 48 hrs by MTT assay; assay type: functional, cell-based; details: MCF7, 48 h
Summary of the method: (§1)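 Seeded at 1 × 10^4 cells/well, then exposed to DMSO or compound at 0.01, 0.1, 1, 5, 10 and 100 μM for 48 h. MTT (5 mg/mL in PBS) added for a further 4 h, formazan dissolved in DMSO, OD read at 550 nm. Quadruplicate wells per concentration. IC50 from curve fitting; mean ± SE of three independent experiments.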

MDA-MB-231 [1] = test: Antiproliferative activity against human MDA-MB-231 cells after 48 hrs by MTT assay; assay type: functional, cell-based; details: MDA-MB-231, 48 h; summary of the method: as §1
MDA-MB-231 [2] = test: Induction of apoptosis in human MDA-MB-231 cells assessed as caspase3 cleavage at 10 to 30 uM after 48 hrs by Western blot analysis; assay type: functional, cell-based
Summary of the method: (§2)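 MDA-MB-231 cells treated 48 h with DMSO or compound. Lysates quantified by Bradford; 30 μg protein run on SDS-PAGE and transferred to PVDF. Blocked in 5% milk, then probed overnight: anti-Bcl-2 1:200, Bax 1:1000, PARP 1:10000, NF-κB p65 1:2000, caspase-3 1:1000, β-actin 1:20000. ECL detection.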

MDA-MB-231 [3] = test: Induction of apoptosis in human MDA-MB-231 cells assessed as downregulation of PARP level at 10 to 30 uM after 48 hrs by Western blot analysis; assay type: functional, cell-based; summary of the method: as §2
HMEC = test: Growth inhibition of human HMEC cells after 24 hrs
MDA-MB-231 [4] = test: Induction of apoptosis in human MDA-MB-231 cells assessed as upregulation of cleaved PARP level at 10 to 30 uM after 48 hrs by Western blot analysis; assay type: functional, cell-based; summary of the method: as §2
MDA-MB-231 [5] = test: Induction of apoptosis in human MDA-MB-231 cells assessed as downregulation of Bcl2 level at 10 to 30 uM after 48 hrs by Western blot analysis; assay type: functional, cell-based; summary of the method: as §2
MDA-MB-231 [6] = test: Induction of apoptosis in human MDA-MB-231 cells assessed as upregulation of Bax level at 10 to 30 uM after 48 hrs by Western blot analysis; assay type: functional, cell-based; summary of the method: as §2
cells = details: Homo sapiens, NCI/ADR-RES, 48 h
MDA-MB-231 [7] = test: Induction of apoptosis in human MDA-MB-231 cells assessed as downregulation of p65 NF-kappaB level at 10 to 30 uM after 48 hrs by Western blot analysis; assay type: functional, cell-based; summary of the method: as §2
MDA-MB-231 [8] = test: Inhibition of colony formation of human MDA-MB-231 cells at 0.625 to 10 uM after 2 weeks by crystal violet staining-based GelCount method; assay type: functional, cell-based
Summary of the method: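 MDA-MB-231 cells seeded at 800/well and left 24 h. Then treated with 0.625–10 μM compound or DMSO, medium with compound renewed every 72 h for two weeks. Stained with 0.01% crystal violet for 10 min after PBS washes. Whole-well density quantified on GelCount. Triplicate; SD; one-way ANOVA.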

MDA-MB-231 [9] = test: Antitumor activity against human MDA-MB-231 cells xenografted in nude mouse assessed as inhibition of tumor growth at 5 mg/kg, ip administered 5 days per week for 10 days; assay type: functional, organism-based; set-up: dose 5 mg/kg
Summary of the method: (§3)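 Female nude mice, 4–6 weeks old, kept in a barrier unit on a 12 h light-dark cycle. Each mouse received 2.5 × 10^6 freshly harvested MDA-MB-231 cells in 100 μL PBS into the 3rd mammary fat pad. Mice were randomized into 3 groups. Once tumors reached 200 mm3, dosing was 5 mg/kg ip, 5 days/week for 10 days, in 50% DMSO/50% PEG. Tumor volume (0.5 × L × W2) and body weight were measured daily. One-way ANOVA.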

MDA-MB-231 [10] = test: Induction of apoptosis in human MDA-MB-231 cells assessed as downregulation of Bcl2 level at 2.5 to 10 uM after 48 hrs by Western blot analysis; assay type: functional, cell-based; summary of the method: as §2
MDA-MB-231 [11] = test: Induction of apoptosis in human MDA-MB-231 cells assessed as early apoptotic cells at 5 uM after 24 hrs using FITC-annexin V and propidium iodide staining by flow cytometry (reference value: 4.55 to 4.85 %); assay type: functional
MDA-MB-231 [12] = test: Induction of apoptosis in human MDA-MB-231 cells assessed as late apoptotic cells at 10 uM after 24 hrs using FITC-annexin V and propidium iodide staining by flow cytometry (reference value: 5.5 to 11.0 %); assay type: functional
MDA-MB-231 [13] = test: Induction of apoptosis in human MDA-MB-231 cells assessed as upregulation of Bax level at 2.5 to 10 uM after 48 hrs by Western blot analysis; assay type: functional, cell-based; summary of the method: as §2
MDA-MB-231 [14] = test: Induction of apoptosis in human MDA-MB-231 cells assessed as early apoptotic cells at 10 uM after 24 hrs using FITC-annexin V and propidium iodide staining by flow cytometry (reference value: 4.55 to 4.85 %); assay type: functional
MDA-MB-231 [15] = test: Induction of apoptosis in human MDA-MB-231 cells after 24 hrs using FITC-annexin V and propidium iodide staining by flow cytometry; assay type: functional, cell-based
MDA-MB-231 [16] = test: Induction of apoptosis in human MDA-MB-231 cells assessed as live cells at 5 uM after 24 hrs using FITC-annexin V and propidium iodide staining by flow cytometry (reference value: 83.45 to 89.30 %); assay type: functional
MDA-MB-231 [17] = test: Induction of apoptosis in human MDA-MB-231 cells assessed as late apoptotic cells at 1 uM after 24 hrs using FITC-annexin V and propidium iodide staining by flow cytometry (reference value: 5.5 to 11.0 %); assay type: functional
MDA-MB-231 [18] = test: Induction of apoptosis in human MDA-MB-231 cells assessed as early apoptotic cells at 1 uM after 24 hrs using FITC-annexin V and propidium iodide staining by flow cytometry (reference value: 4.55 to 4.85 %); assay type: functional
MDA-MB-231 [19] = test: Induction of apoptosis in human MDA-MB-231 cells assessed as dead cells at 10 uM after 24 hrs using FITC-annexin V and propidium iodide staining by flow cytometry (reference value: 0.3 to 1.00 %); assay type: functional
MDA-MB-231 [20] = test: Induction of apoptosis in human MDA-MB-231 cells assessed as caspase3 activation after 48 hrs by Western blot analysis; assay type: functional, cell-based; summary of the method: as §2
Mus musculus = test: Toxicity in human MDA-MB-231 cells xenografted nude mouse assessed as change body weight at 5 mg/kg, ip administered 5 days per week for 10 days; assay type: organism-based; set-up: dose 5 mg/kg, route intraperitoneal; details: in vivo; summary of the method: as §3
MDA-MB-231 [21] = test: Induction of apoptosis in human MDA-MB-231 cells assessed as PARP cleavage after 48 hrs by Western blot analysis; assay type: functional, cell-based; summary of the method: as §2
MDA-MB-231 [22] = test: Induction of apoptosis in human MDA-MB-231 cells assessed as downregulation of p65 NF-kappaB level at 2.5 to 10 uM after 48 hrs by Western blot analysis; assay type: functional, cell-based; summary of the method: as §2
MDA-MB-231 [23] = test: Induction of apoptosis in human MDA-MB-231 cells assessed as live cells at 10 uM after 24 hrs using FITC-annexin V and propidium iodide staining by flow cytometry (reference value: 83.45 to 89.30 %); assay type: functional
MDA-MB-231 [24] = test: Induction of apoptosis in human MDA-MB-231 cells assessed as late apoptotic cells at 5 uM after 24 hrs using FITC-annexin V and propidium iodide staining by flow cytometry (reference value: 5.5 to 11.0 %); assay type: functional
MDA-MB-231 [25] = test: Induction of apoptosis in human MDA-MB-231 cells assessed as live cells at 1 uM after 24 hrs using FITC-annexin V and propidium iodide staining by flow cytometry (reference value: 83.45 to 89.30 %); assay type: functional
MDA-MB-231 [26] = test: Induction of apoptosis in human MDA-MB-231 cells assessed as dead cells at 1 uM after 24 hrs using FITC-annexin V and propidium iodide staining by flow cytometry (reference value: 0.3 to 1.00 %); assay type: functional
MDA-MB-231 [27] = test: Induction of apoptosis in human MDA-MB-231 cells assessed as dead cells at 5 uM after 24 hrs using FITC-annexin V and propidium iodide staining by flow cytometry (reference value: 0.3 to 1.00 %); assay type: functional

Structure (SMILES): C=C1C(=O)[C@@]23C(=O)[C@@H](O)[C@@H]4C(C)(C)[C@@H]5OC[C@]4(C(=O)/C5=C\O)[C@@H]2CC[C@@H]1[C@H]3O
- IC50 (MCF7): > 30 µM
- IC50 (MDA-MB-231 [1]): > 30 µM

Structure (SMILES): C=C1C(=O)[C@]23[C@H](O)[C@H]1CC[C@H]2[C@@]12CO[C@]3(O)[C@@H](O)[C@@H]1C(C)(C)CC[C@@H]2O [ORIDONIN]
- IC50 (MCF7): 4.36 µM
- Activity (MDA-MB-231 [2]): inactive
- Activity (MDA-MB-231 [3]): Active
- IC50 (HMEC): 5.6 µM
- Activity (MDA-MB-231 [4]): Active
- IC50 (MDA-MB-231 [1]): 28 µM
- Activity (MDA-MB-231 [5]): Active
- Activity (MDA-MB-231 [6]): Active
- IC50 (cells): > 30 µM
- Activity (MDA-MB-231 [7]): Active

Structure (SMILES): C=C1C(=O)[C@@]23C(=O)[C@@H](O)[C@@H]4C(C)(C)[C@@H]5OC[C@]4(C(=O)/C5=C/OC)[C@@H]2CC[C@@H]1[C@H]3O
- IC50 (MCF7): 10.2 µM
- IC50 (MDA-MB-231 [1]): > 30 µM

Structure (SMILES): C=C1C(=O)[C@@]23[C@@H]4OC(C)(C)O[C@]25OC[C@]2(C(=O)C=CC(C)(C)[C@H]2[C@@H]5O)[C@@H]3CC[C@@H]14
- IC50 (MCF7): 0.56 µM
- IC50 (HMEC): 5.11 µM
- IC50 (MDA-MB-231 [1]): 3.49 µM

Structure (SMILES): C=C1C(=O)[C@@]23[C@@H]4OC(C)(C)O[C@]25OC[C@]2(C=CC(=O)C(C)(C)[C@H]2[C@@H]5O)[C@@H]3CC[C@@H]14
- inhibition (MDA-MB-231 [8]): Active
- TGI (MDA-MB-231 [9]): Active
- IC50 (MCF7): 0.98 µM
- Activity (MDA-MB-231 [10]): Active
- Activity (MDA-MB-231 [11]): 10.15%
- Activity (MDA-MB-231 [12]): 39.1%
- Activity (MDA-MB-231 [13]): Active
- Activity (MDA-MB-231 [14]): 8.3%
- IC50 (HMEC): 10.2 µM
- Activity (MDA-MB-231 [15]): Dose-dependent effect
- Activity (MDA-MB-231 [16]): 73%
- Activity (MDA-MB-231 [17]): 11.35%
- IC50 (MDA-MB-231 [1]): 5.6 µM
- Activity (MDA-MB-231 [18]): 5.05%
- Activity (MDA-MB-231 [19]): 0.3%
- Activity (MDA-MB-231 [20]): Dose-dependent effect
- Activity (Mus musculus): Non-toxic
- Activity (MDA-MB-231 [21]): Dose-dependent effect
- Activity (MDA-MB-231 [22]): Active
- IC50 (cells): 6.02 µM
- Activity (MDA-MB-231 [23]): 52.3%
- Activity (MDA-MB-231 [24]): 16.55%
- Activity (MDA-MB-231 [25]): 83.05%
- Activity (MDA-MB-231 [26]): 0.55%
- Activity (MDA-MB-231 [27]): 0.3%

Structure (SMILES): C=C1C(=O)[C@]23[C@H](O)[C@H]1CC[C@H]2[C@]12C=CC(=O)C(C)(C)[C@H]1[C@H](O)[C@@]3(O)OC2
- IC50 (MCF7): 3.48 µM
- IC50 (HMEC): 10.1 µM
- IC50 (MDA-MB-231 [1]): 9.39 µM

Structure (SMILES): C=C1C(=O)[C@@]23[C@@H]4OC(C)(C)O[C@]25OC[C@]2(C(=O)C(C=O)=CC(C)(C)[C@H]2[C@@H]5O)[C@@H]3CC[C@@H]14
- inhibition (MDA-MB-231 [8]): Active
- IC50 (MCF7): 1.28 µM
- Activity (MDA-MB-231 [10]): Active
- Activity (MDA-MB-231 [11]): 10.95%
- Activity (MDA-MB-231 [12]): 36.1%
- Activity (MDA-MB-231 [13]): Active
- Activity (MDA-MB-231 [14]): 11.2%
- IC50 (HMEC): 4.51 µM
- Activity (MDA-MB-231 [15]): Dose-dependent effect
- Activity (MDA-MB-231 [16]): 69.55%
- Activity (MDA-MB-231 [17]): 11.7%
- IC50 (MDA-MB-231 [1]): 3.46 µM
- Activity (MDA-MB-231 [18]): 3.15%
- Activity (MDA-MB-231 [19]): 0.45%
- Activity (MDA-MB-231 [20]): Dose-dependent effect
- Activity (MDA-MB-231 [21]): Dose-dependent effect
- Activity (MDA-MB-231 [22]): Active
- IC50 (cells): 6.55 µM
- Activity (MDA-MB-231 [23]): 52.25%
- Activity (MDA-MB-231 [24]): 19.25%
- Activity (MDA-MB-231 [25]): 84.95%
- Activity (MDA-MB-231 [26]): 0.2%
- Activity (MDA-MB-231 [27]): 0.25%

Structure (SMILES): C=C1C(=O)[C@]23[C@H](O)[C@H]1CC[C@H]2[C@@]12CO[C@]3(O)[C@@H](O)[C@@H]1C(C)(C)C=CC2=O
- IC50 (MCF7): 1.31 µM
- IC50 (HMEC): 4.95 µM
- IC50 (MDA-MB-231 [1]): 2.23 µM
- IC50 (cells): 5.82 µM
